The values below come from article PMC12032937 (iScience, 2025).

In assay [1] the test system is mPRδ. As to conditions: MDA231 cells transiently transfected to express mPRδ; cited from earlier work.
Assay [2] deals with T1, mPRδ (Mus musculus, UniProt Q6TCG5).
T1 sequence (Q6TCG5 1-343): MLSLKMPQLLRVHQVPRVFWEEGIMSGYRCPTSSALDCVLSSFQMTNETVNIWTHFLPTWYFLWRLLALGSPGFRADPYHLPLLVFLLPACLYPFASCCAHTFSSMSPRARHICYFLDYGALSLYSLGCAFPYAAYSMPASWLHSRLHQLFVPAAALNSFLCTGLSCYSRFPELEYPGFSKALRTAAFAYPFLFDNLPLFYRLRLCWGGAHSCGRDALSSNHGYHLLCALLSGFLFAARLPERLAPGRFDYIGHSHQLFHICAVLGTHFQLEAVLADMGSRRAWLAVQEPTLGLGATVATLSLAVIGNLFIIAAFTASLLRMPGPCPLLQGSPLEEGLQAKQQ
The assay is described as follows: PKC activation. In kind it is cell-based. As to conditions: mPRδ-GFP cells, 300nM, 20 min, increase above control (100%).

Assay [3] concerns the target T1, mPRδ. The assay can be described thus: Gq luminescent reporter assay. In kind it is cell-based.
Assay [4] deals with T2, mPRε (Mus musculus, UniProt Q6TCG2).
T2 sequence (Q6TCG2 1-375): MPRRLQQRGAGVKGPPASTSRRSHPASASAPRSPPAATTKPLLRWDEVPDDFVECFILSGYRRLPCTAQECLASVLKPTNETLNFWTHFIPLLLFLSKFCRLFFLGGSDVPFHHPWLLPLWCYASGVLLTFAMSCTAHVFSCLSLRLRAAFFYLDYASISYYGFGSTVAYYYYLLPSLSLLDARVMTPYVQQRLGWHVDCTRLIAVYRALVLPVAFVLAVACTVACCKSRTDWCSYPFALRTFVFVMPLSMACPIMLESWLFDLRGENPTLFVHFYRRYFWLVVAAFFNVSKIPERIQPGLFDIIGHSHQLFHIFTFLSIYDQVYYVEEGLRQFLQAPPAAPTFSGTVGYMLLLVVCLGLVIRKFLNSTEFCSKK
The assay is described as follows: PKA activation. As to conditions: mPRε-GFP cells, 20 min; for PKA activation, pPKA/PKA normalized to control (100%): mean ± SEM, n=4; for increase in PKA activation compared to control treatment: increase above control (100%). In kind it is cell-based. The gist of the method: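 MDA-MB-231 cells lentivirally expressing mouse mPRε-C-terminal GFP, FACS-selected clonal line, kept in DMEM/10% charcoal-stripped FBS, passage ≤20. Treated 20 min with test compound at 3–300nM, lysed in RIPA with phosphatase inhibitors, immunoblotted for phospho and total kinase. Ratio normalized to control within the line, then to host MDA231 cells; n = 4 separate passages; two-way ANOVA, Sidak post hoc.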

Assay [5] concerns the target T2, mPRε. The assay can be described thus: Gs luminescent reporter assay. In kind it is cell-based. Summed up: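 Clonal MDA-MB-231 cells stably expressing mouse mPRε with a C-terminal GFP tag, transfected (Lipofectamine 3000) with CRE-luciferase reporter, grown 72 h, then treated 6 h with a test compound concentration series; forskolin positive control. Lysed, luciferase luminescence read; runs kept only if positive control ≥2× untreated. Min/max scaled 0–100, curves fitted for EC50; n = 4.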
(In general: A reporter such as luciferase makes a cellular process visible.)

Assay [6] deals with T1, mPRδ. The assay can be described thus: PKA activation. In kind it is cell-based. As to conditions: mPRδ-GFP cells, 20 min, mean ± SEM, n=4.

By EC50 is commonly meant the concentration at which the effect is half-maximal. Low readings indicate greater potency, high ones weaker potency.

Take `CC(=O)[C@H]1CC[C@H]2[C@@H]3CCC4=CC(=O)CC[C@]4(C)[C@H]3CC[C@]12C` [progesterone]: the “phosphorylation of ERK” value in assay [1] is reported as “significant increase”.

For `CC(=O)[C@H]1CC[C@H]2[C@@H]3CC[C@H]4C[C@H](O)CC[C@]4(C)[C@H]3CC[C@]12C` [ALLO, allopregnanolone], in assay [2], the “increase in PKC activation/phosphorylation compared to control treatment” value is listed as 43.58 ± 5.34%. Moreover, the EC50 was 11.3 nM in assay [3] and 2.5 nM in assay [5]. Moreover, the “PKA activation, pPKA/PKA normalized to control (100%)” value in assay [4] (3nM) is recorded as 105.57 ± 15.02%; in assay [4] (10nM) it was 130.55 ± 16.45%; in assay [4] (30nM) it was 153.4 ± 19.57%; in assay [4] (100nM), 160.49 ± 20.14%; in assay [4] (300nM), 164.44 ± 15.71%; in assay [6] (3nM), 86.327 ± 5.39%. The “PKA activation, pPKA/PKA normalized to control (100%)” value in assay [6] (10nM) came out at 91.441 ± 4.66%; in assay [6] (30nM), 83.155 ± 4.54%; in assay [6] (100nM) it was 98.624 ± 11.00%; in assay [6] (300nM), 103.26 ± 14.05%. Also, the “increase in PKA activation compared to control treatment” value is 53.44% in assay [4] (30nM), 60.49% in assay [4] (100nM) and 64.44% in assay [4] (300nM). The “phosphorylation of ERK” value in assay [1] was “significant increase”.
